One may read the inhibition as the percentage by which the read-out fell short of the control. One may read the IC50 as the point on the concentration scale where inhibition reaches its midpoint. As usually defined, the half-life is the time in which the quantity being followed falls by half. Read a high half-life as slow decline. Usually EC50 stands for the concentration giving half of the maximal effect.

Results on four compounds are retold here after ChEMBL document CHEMBL3632592, “Identification of Highly Promising Antioxidants/Neuroprotectants Based on Nucleoside 5'-Phosphorothioate Scaffold. Synthesis, Activity, and Mechanisms of Action” (J Med Chem, 2015).

Data set [1] is described as follows: Antioxidant activity in human NTERA2 cells assessed as inhibition of Fe2+-induced reactive oxygen species formation at 0.2 uM after 1 hr by DCFH-DA dye-based fluorometric analysis relative to control. It counts as functional. The settings on record: NTERA2, 1 h.
The nature of data set [2]: Antioxidant activity assessed as inhibition of Fe2+-induced DMPO-OH adduct formation from H2O2 preincubated for 30 secs followed by DMPO/H2O2 addition measured after 150 secs by ESR analysis. The data set is classed as physicochemical. The method in brief: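 Fenton/ESR spin trapping: 1 mM ammonium iron(II) sulfate was added to 5–500 µM compound, then Tris buffer pH 7.4 (final pH 7.2–7.4). After 30 s, 100 mM DMPO and 100 mM H2O2 were added (stock concentrations). The ESR spectrum was recorded 150 s after H2O2, at room temperature. DMPO-OH adduct expressed as % of control containing FeSO4, H2O2 and DMPO only.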

Data set [3] in a line: Half life of the compound in RPMI-1640 medium at 37 degC by HPLC analysis. It counts as ADME. The method, boiled down:
(§1)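 Nucleotides were incubated in human blood serum or RPMI-1640 at 37 °C for 0.5–24 h. Hydrolysis was followed by the change in HPLC peak integration of each analogue over time, and half-life was derived from this.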

The nature of data set [4]: Half life in human serum at 37 degC by HPLC analysis. The data set is classed as ADME, cell-free. The method in brief:
as §1

For a further data set, the target named is P2Y purinoceptor 1 (Homo sapiens, UniProt P47900). Briefly: Agonist activity at GFP-tagged human P2Y1R transfected in human 1321N1 cells assessed as increase in intracellular Ca2+ level by fura 2/AM probe-based fluorescence assay. The data set is classed as functional, cell-based.
Data set [5] addresses T1, eNPP1 (ectonucleotide pyrophosphatase/phosphodiesterase family member 1) (Homo sapiens, UniProt P22413).
T1 sequence (P22413 whole entry): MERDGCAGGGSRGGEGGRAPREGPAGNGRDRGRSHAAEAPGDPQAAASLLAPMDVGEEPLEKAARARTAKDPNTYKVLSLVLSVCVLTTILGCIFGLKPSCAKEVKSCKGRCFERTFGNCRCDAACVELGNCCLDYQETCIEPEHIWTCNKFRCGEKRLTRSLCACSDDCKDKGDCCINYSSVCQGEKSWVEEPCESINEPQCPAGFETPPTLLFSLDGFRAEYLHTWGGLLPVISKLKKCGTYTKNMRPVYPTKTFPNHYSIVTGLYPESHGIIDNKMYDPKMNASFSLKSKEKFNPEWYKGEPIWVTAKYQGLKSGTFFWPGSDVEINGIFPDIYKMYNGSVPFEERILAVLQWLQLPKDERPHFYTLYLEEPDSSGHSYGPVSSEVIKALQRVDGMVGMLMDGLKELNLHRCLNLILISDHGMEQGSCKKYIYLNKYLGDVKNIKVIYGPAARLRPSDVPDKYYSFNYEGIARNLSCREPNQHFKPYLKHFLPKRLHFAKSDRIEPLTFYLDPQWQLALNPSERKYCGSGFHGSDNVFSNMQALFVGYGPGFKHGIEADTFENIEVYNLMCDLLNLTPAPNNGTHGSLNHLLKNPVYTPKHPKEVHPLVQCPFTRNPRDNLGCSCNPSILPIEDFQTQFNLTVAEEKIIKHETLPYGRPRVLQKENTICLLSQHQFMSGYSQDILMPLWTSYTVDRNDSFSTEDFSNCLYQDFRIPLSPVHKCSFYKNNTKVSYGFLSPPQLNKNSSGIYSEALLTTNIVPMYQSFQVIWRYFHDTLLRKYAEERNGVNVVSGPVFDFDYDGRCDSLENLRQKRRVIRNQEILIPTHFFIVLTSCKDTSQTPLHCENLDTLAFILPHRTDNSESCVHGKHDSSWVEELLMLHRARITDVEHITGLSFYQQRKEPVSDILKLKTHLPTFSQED
Briefly: (§2) Drug metabolism assessed as human eNPP1-mediated compound hydrolysis at 4 mM after 2 hrs by reverse-phase HPLC analysis relative to ATP. The data set is classed as ADME. The settings on record: human eNPP1 enzyme, read-out: Drug metabolism. The method, boiled down: (§3)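 Human eNPP1 extract (19 µg) was preincubated 3 min at 37 °C in 1 mM CaCl2, 200 mM NaCl, 10 mM KCl, 100 mM Tris pH 8.5, then reaction started with compound (4 mM stock). Stopped after 2 h with ice-cold 1 M perchloric acid, neutralised with KOH, and analysed by RP-HPLC (90% 100 mM TEAA pH 7/10% CH3CN). Degradation from the monophosphate peak after subtracting the acid-only control.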

The nature of data set [6]: Neuroprotective activity against Fe2+-induced oxidative damage in rat primary cortical neurons assessed as cell viability after 24 hrs by MTT assay. The data set is classed as functional, cell-based. The settings on record: Cerebral cortex neuron. The method in brief:
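Rat (1-day-old) cortical neurons were grown serum-free in DMEM/F12 with B-27 on poly-ornithine, treated with Ara-C and cultured 5 d. Cells were pretreated with nucleotide (0.01–25 µM), then exposed to FeSO4 3 µM final for 24 h. MTT 1 mg/mL was added for 2 h at 37 °C, formazan dissolved in DMSO, A550 read. Viability given as % of vehicle control; three independent experiments in triplicate.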
(In general: Tetrazolium assays rely on reduction of a dye to a coloured formazan, in cell work by metabolically active cells.)

Data set [7] is described as follows: Antioxidant activity assessed as ABTS radical scavenging activity after 7 mins. It counts as physicochemical. The method, boiled down:
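ABTS radical cation made from 7 mM ABTS with 2.45 mM persulfate (final), kept in the dark at room temperature 12–16 h. It was then diluted in water pH 7.4 to A734 0.80 and mixed with compound or Trolox standard (final 0–60 µM). A734 was read at 7 min. Percent inhibition plotted against concentration; at least three runs, in triplicate.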

The next data set has as its target T2, P2Y purinoceptor 11 (Homo sapiens, UniProt Q96G91).
T2 sequence (Q96G91 whole entry): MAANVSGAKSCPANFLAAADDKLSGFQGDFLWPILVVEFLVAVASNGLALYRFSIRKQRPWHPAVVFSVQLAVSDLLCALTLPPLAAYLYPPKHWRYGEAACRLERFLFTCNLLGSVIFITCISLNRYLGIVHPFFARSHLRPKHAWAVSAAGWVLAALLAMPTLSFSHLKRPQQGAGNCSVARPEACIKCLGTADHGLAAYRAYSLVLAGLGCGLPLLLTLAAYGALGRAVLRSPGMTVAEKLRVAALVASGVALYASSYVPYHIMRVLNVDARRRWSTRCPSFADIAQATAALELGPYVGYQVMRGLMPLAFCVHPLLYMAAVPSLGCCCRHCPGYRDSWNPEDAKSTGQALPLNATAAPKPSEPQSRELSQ
Briefly: Agonist activity at GFP-tagged human P2Y11R transfected in human 1321N1 cells assessed as increase in intracellular Ca2+ level by fura 2/AM probe-based fluorescence assay. The data set is classed as functional, cell-based.

Data set [8] in a line: Metal chelating activity assessed as inhibition of Fe2+-ferrozine complex formation at 80 uM after 10 mins relative to control. It counts as physicochemical. The method, boiled down:
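FeSO4 (final 10 µM) was mixed with ferrozine (final 20 µM) and nucleotide (final 25–200 µM) in water and agitated 10 min at room temperature. Fe(II)-ferrozine complex absorbance at 562 nm, measured with versus without compound. Mean of three experiments.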

Data set [9] has as its system Serum. Briefly: Drug metabolism in human serum assessed as formation of adenosine at 37 degC measured over 24 hrs by HPLC analysis. The data set is classed as ADME, cell-free. The method in brief: (§4)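 Incubation in human blood serum and in RPMI-1640 at 37 °C for 0.5–24 h. The HPLC peak integration of each nucleotide is followed over time, and half-life comes from the decay. The products AMP and adenosine are seen as HPLC peaks.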

The nature of data set [10]: Metal chelating activity assessed as inhibition of Fe2+-ferrozine complex formation at 200 uM after 10 mins relative to control. The data set is classed as physicochemical. The method, boiled down: (§5)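 Competitive ferrozine assay. FeSO4 (final 10 µM) and ferrozine (final 20 µM) are mixed with nucleotide in DDW at final 25–200 µM and agitated 10 min at room temperature. Absorbance of the Fe(II)-ferrozine complex is read at 562 nm with and without compound, and inhibition of complex formation is calculated. Three experiments, mean ± S.D.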

Data set [11] is described as follows: Metal chelating activity assessed as inhibition of Fe2+-ferrozine complex formation after 10 mins. It counts as physicochemical. The method, boiled down: as §5
The target of data set [12] is T3, Ectonucleotide pyrophosphatase/phosphodiesterase family member 1 (Homo sapiens, UniProt P22413).
T3 sequence (P22413 whole entry): T1 sequence (P22413 whole entry)
The description is as §2. The note with it: 2 h, 4000 µM. The data set is classed as ADME. The method, boiled down:
as §3

The test system of data set [13] is Serum. Briefly: Drug level in human serum treated with ADP at 37 degC measured over 24 hrs by HPLC analysis. The data set is classed as ADME, cell-free. The method, boiled down: as §4
The nature of data set [14]: Drug level in RPMI-1640 medium treated with ADP at 37 degC measured over 24 hrs by HPLC analysis. The data set is classed as physicochemical. The method in brief: as §4

Chain of P2Y purinoceptor 1 (P47900 whole entry): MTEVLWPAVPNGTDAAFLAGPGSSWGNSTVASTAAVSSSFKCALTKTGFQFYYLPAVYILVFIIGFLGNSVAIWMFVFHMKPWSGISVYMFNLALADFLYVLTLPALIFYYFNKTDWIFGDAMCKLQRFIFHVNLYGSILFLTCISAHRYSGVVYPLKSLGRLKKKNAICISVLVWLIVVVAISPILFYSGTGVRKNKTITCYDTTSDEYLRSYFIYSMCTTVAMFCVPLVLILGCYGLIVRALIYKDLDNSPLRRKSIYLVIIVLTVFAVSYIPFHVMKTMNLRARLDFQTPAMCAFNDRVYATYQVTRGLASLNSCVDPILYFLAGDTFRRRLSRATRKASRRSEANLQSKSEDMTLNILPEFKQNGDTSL

With `CSc1nc(N)c2ncn([C@@H]3O[C@H](COP(=O)(S)OP(=O)(O)O)[C@@H](O)[C@H]3O)c2n1` (stereo in doubt; 7A), the inhibition at 0.2 µM in [1] turned out to be 50%. Also, the IC50 in data set [2] is 37 µM; in the data set on PC-12, 0.08 µM; in [7], 12.5 µM. Besides, the half-life in data set [3] and in data set [4] was 15 h each time. The EC50 was determined as 0.0026 µM at P2Y purinoceptor 1, 0.04 µM in data set [6] and 3.2 µM at P2Y purinoceptor 11. Besides, the metabolised at 2 h, 4000 µM in [5] was 36.6%. Besides, the “inhibition (INH)” value in [8] came out at 50%.

Regarding `Nc1ncnc2c1ncn2[C@@H]1O[C@H](COP(=O)(O)OP(=O)(O)O)[C@@H](O)[C@H]1O` [ADENOSINE DIPHOSPHATE], the 50% inhibitory concentration (IC50) in [2] is 170 µM; in [11], more than 200 µM; in [7], 30 µM. In addition, the half-life in data set [3] and in [4] was 1.5 h throughout. In addition, the Drug metabolism result with Serum [9] is given as “metabolite_detected”. For the same compound, the “inhibition (INH)” value in [10] came out at 40%. Moreover, the EC50 in data set [6] worked out at 19 µM.

In the case of `CSc1nc(N)c2ncn([C@@H]3O[C@H](COP(=O)(S)OP(=O)(O)O)[C@@H](O)[C@H]3O)c2n1` (stereo in doubt; 7B), the IC50 in [2] was 38 µM; in the data set with PC-12, 0.6 µM; in data set [7] it was 12 µM. The EC50 on P2Y purinoceptor 1 turned out to be 0.017 µM; on P2Y purinoceptor 11, 1 µM. Besides, in data set [12], the Drug metabolism was determined as 23.7%.

Regarding `Nc1ncnc2c1ncn2[C@@H]1O[C@H](CO)[C@@H](O)[C@H]1O` [ADENOSINE], the Drug metabolism result (in the data set with Serum [13]; in data set [14]) was “metabolite_detected” each time.
